This is an account of results in ChEMBL document CHEMBL4665720, “Bioisosteric substitution of adamantane with bicyclic lipophilic groups improves water solubility of human soluble epoxide hydrolase inhibitors” (Bioorg Med Chem Lett, 2020).

SMILES strings stand for the structures. Converted amounts (≈) assume the structure as drawn.

Data set [1] has as its target T1, Bifunctional epoxide hydrolase 2 (Homo sapiens, UniProt P34913).
T1 sequence (P34913 whole entry): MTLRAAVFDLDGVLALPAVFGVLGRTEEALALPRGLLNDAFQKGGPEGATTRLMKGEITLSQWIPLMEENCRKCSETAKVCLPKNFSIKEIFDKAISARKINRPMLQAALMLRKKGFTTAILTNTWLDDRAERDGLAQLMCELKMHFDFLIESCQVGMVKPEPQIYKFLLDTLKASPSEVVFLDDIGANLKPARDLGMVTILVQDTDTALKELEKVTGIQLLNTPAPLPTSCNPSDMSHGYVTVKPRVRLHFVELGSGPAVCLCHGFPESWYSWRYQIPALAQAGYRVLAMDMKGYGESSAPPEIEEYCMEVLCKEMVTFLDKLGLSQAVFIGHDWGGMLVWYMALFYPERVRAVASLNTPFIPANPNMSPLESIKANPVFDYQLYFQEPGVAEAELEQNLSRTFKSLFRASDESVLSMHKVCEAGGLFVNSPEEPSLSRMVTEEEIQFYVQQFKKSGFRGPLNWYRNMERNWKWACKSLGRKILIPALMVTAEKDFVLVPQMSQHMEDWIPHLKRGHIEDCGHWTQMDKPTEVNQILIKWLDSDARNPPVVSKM
As to the kind of experiment: Inhibition of human soluble epoxide hydrolase by kinetic fluorescent assay. An outline of the steps: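 Human sEH enzyme, kinetic fluorescence read-out; each value is the mean of three separate experiments.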

A short description of data set [2]: Solubility of the compound in 0.1 M sodium phosphate buffer at pH 7.4. The format is physicochemical. An outline of the steps: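 Measured in 0.1 M sodium phosphate buffer, pH 7.4, with 1% DMSO present.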

`CC1(C)[C@@H]2CC[C@@]1(C)C(NC(=O)Nc1ccccc1F)C2` (mixture of isomers) returned a half-maximal inhibitory concentration (IC50) in data set [1] of 50.6 nM. This compound also had a solubility in data set [2] (buffer) of 225 µM.

`CC1(C)C2CCC1(C)C(NC(=O)NCCCCNC(=O)NC1CC3CCC1(C)C3(C)C)C2` (stereo not given): the IC50 in data set [1] was found to be 2.3 nM. Also, the solubility in data set [2] (buffer) was 10 µM (≈ 4.47 µg/mL).

In data set [1], `O=C(NC1CC2C=CC1C2)N[C@H]1CC[C@H](Oc2ccc(C(=O)O)cc2)CC1` (stereo not given in full) showed an IC50 of 1.5 nM. In data set [2] (buffer), this compound gave a solubility of 350 µM (≈ 130 µg/mL).

In data set [1], `CCCCCCCCNC(=O)NC1CC2CCC1(C)C2(C)C` (stereo not given) had a half-inhibitory concentration (IC50) of 6.5 nM. In data set [2] (buffer), this compound registered a solubility of 125 µM (≈ 38.6 µg/mL).

Consider `O=C(NCCCCCCNC(=O)NCc1ccco1)NCc1ccco1`, for which the midpoint of inhibition in data set [1], the IC50, lay at 86.3 nM. This compound displayed a solubility in data set [2] (buffer) of 100 µM (≈ 36.2 µg/mL).

In data set [1], `O=C(NCC12CC3CC(CC(C3)C1)C2)NC1CC2C=CC1C2` (stereo not given) displayed an IC50 of 0.7 nM.

In data set [1], `O=C(NCCCCNC(=O)NC1CC2CCC1C2)NC1CC2CCC1C2` (stereo not given) showed an IC50 of 11.8 nM. In data set [2] (buffer), this compound showed a solubility of 75 µM (≈ 27.2 µg/mL).

For the compound `O=C(NCCCCCCCCNC(=O)NC1CC2CCC1C2)NC1CC2CCC1C2` (stereo not given), in data set [1], the IC50 came to 0.4 nM.

Compound `O=C(NCc1ccco1)Nc1ccccc1F` gave a half-maximal inhibitory concentration (IC50) in data set [1] of 635 nM. In data set [2] (buffer), this compound returned a solubility of 425 µM (≈ 99.5 µg/mL).

Take `CC1(C)C2CCC1(C)C(NC(=O)NCCCCCCCCNC(=O)NC1CC3CCC1(C)C3(C)C)C2` (stereo not given): half-maximal inhibition in data set [1] (IC50) was put at 0.4 nM. Also, the solubility in data set [2] (buffer) turned out to be 10 µM (≈ 5.03 µg/mL).

Take `CC12CCC(NC(=O)N[C@H]3CC[C@H](Oc4ccc(C(=O)O)cc4)CC3)(OC1=O)C2(C)C` (stereo not given in full): the IC50 in data set [1] was 35.3 nM. Further, in data set [2] (buffer), the solubility was found to be 300 µM (≈ 129 µg/mL).

Compound `O=C(NCCCCCCCCNC(=O)NCc1ccco1)NCc1ccco1` registered a solubility in data set [2] (buffer) of 50 µM (≈ 19.5 µg/mL).

Compound `O=C(NC1CC2C=CC1C2)NC1C2CC3CC(C2)CC1C3` (stereo not given) came in with an IC50 in data set [1] of 0.9 nM.

`O=C(NCCCCNC(=O)NCc1ccco1)NCc1ccco1` registered a half-maximal inhibitory concentration (IC50) in data set [1] of 1800 nM. In data set [2] (buffer), this compound gave a solubility of 225 µM (≈ 75.2 µg/mL).

In turn, `CCOC(=O)CNC(=O)NC1CC2CCC1(C)C2(C)C` (stereo not given) showed an IC50 in data set [1] of 2170 nM. For the same compound, the solubility in data set [2] (buffer) is over 2000 µM.

In turn, `O=C(Nc1ccccc1F)NC1CC2CCC1C2` (stereo not given) showed an IC50 in data set [1] of 6.8 nM. Further, in data set [2] (buffer), the solubility turned out to be 325 µM (≈ 80.7 µg/mL).

In turn, `CC1(C)[C@H]2CC[C@]1(C)C(NC(=O)Nc1ccccc1F)C2` (mixture of isomers) gave an IC50 in data set [1] of 3.7 nM.

Take `O=C(Nc1ccc(OC(F)(F)F)cc1)N[C@H]1CC[C@H](Oc2ccc(C(=O)O)cc2)CC1`: the solubility in data set [2] (sodium phosphate buffer, read-out: solubility) worked out at 5 µM (≈ 2.19 µg/mL).

`O=C(Nc1ccc(OC(F)(F)F)cc1)NC1CC2CCC1C2` (stereo not given) came in with an IC50 in data set [1] of 0.4 nM.

In data set [1], `CCOC(=O)CNC(=O)NC1CC2CCC1C2` (stereo not given) returned an IC50 of 1580 nM. For the same compound, the solubility in data set [2] (buffer) was over 2000 µM.

Turning to `CC1(C)C2CCC1(C)C(NC(=O)Nc1ccc(OC(F)(F)F)cc1)C2` (stereo not given), the IC50 in data set [1] was found to be 2.5 nM.

The compound `CC1(C)C2CCC1(C)C(NC(=O)Nc1ccccc1F)C2` (stereo not given) came in with a half-maximal inhibitory concentration (IC50) in data set [1] of 14.4 nM. In data set [2] (buffer), the solubility was found to be 225 µM (≈ 65.3 µg/mL).

In the case of `O=C(NCCCCCCCCCCNC(=O)NC1CC2C=CC1C2)NC1CC2C=CC1C2` (stereo not given), the midpoint of inhibition in data set [1], the IC50, lay at 0.4 nM.

For `O=C(NCc1ccco1)NCC12CC3CC(CC(C3)C1)C2`, the half-maximal inhibitory concentration (IC50) in data set [1] amounted to 44.8 nM. Besides, the solubility in data set [2] (buffer) was found to be 300 µM (≈ 86.5 µg/mL).

`O=C(NCCCCNC(=O)NC1CC2C=CC1C2)NC1CC2C=CC1C2` (stereo not given) registered an IC50 in data set [1] of 21 nM.

By IC50 is commonly meant the concentration that gives 50% inhibition. Higher therefore signals weaker potency in that assay. The term solubility denotes the concentration that dissolves in the medium under given conditions.
